{"source": "ChEMBL document CHEMBL5303300", "about": "“EUbOPEN Chemogenomics Library - Multiplex” (2023)", "key": {"HEK-293T": {"system": "HEK-293T", "assay": "Multiplex assay against HEK293T", "assay_type": "toxicity, cell-based", "details": "human, number of replicates 2", "summary_of_the_method": "(§1)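 With compound added, live cells were imaged on a CQ1 microscope at 37°C and 5% CO2; staining with Hoechst33342, BioTracker Green Microtubule Cytoskeleton Dye, MitoTracker Red and Annexin V Alexa Fluor 680 had been done at seeding. The CellPathfinder machine-learning gating scheme split cells into Hoechst high-intensity objects or normal cells, normal cells into healthy, pyknosed or fragmented nuclei, and pyknosed cells into mitotic or apoptotic. The tubulin, mitochondrial-mass and membrane-permeability phenotypes are per cents of healthy-nucleus cells.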"}, "U2OS": {"system": "U2OS", "assay": "Multiplex assay against U2OS", "assay_type": "toxicity, cell-based", "details": "human, number of replicates 2", "summary_of_the_method": "as §1"}, "[1]": {"details": "24 h, 1 µM, compound concentration 1 uM"}, "[2]": {"details": "24 h, 10 µM, compound concentration 10 uM"}, "[3]": {"details": "48 h, 1 µM, compound concentration 1 uM"}, "[4]": {"details": "48 h, 10 µM, compound concentration 10 uM"}, "[5]": {"details": "12 h, 1 µM, compound concentration 1 uM"}, "[6]": {"details": "12 h, 10 µM, compound concentration 10 uM"}}, "note": "Several values for one entry are separate records, joined by “and”; a condition that tells them apart may be missing. Identical values can stand only once."}
{"smiles": "COc1c(OCCCN2CCOCC2)ccc2c1N=C(NC(=O)c1cnc(N)nc1)N1CCN=C21", "note": "[COPANLISIB]", "values": [{"measurement": "Population Healthy Nuclei (%)", "setting": "HEK-293T; [1]", "value": "74% and 80%"}, {"measurement": "Population Hoechst High Intensity Objects (%)", "setting": "HEK-293T; [1]", "value": "16% and 20%"}, {"measurement": "Population Membrane Permeable-Phenotype (%)", "setting": "HEK-293T; [1]", "value": 1, "unit": "%"}, {"measurement": "Population Mitochondria Different-Phenotype (%)", "setting": "HEK-293T; [1]", "value": "35% and 33%"}, {"measurement": "Population Mitotic Cells (%)", "setting": "HEK-293T; [1]", "value": "23% and 32%"}, {"measurement": "Population Normal (%)", "setting": "HEK-293T; [1]", "value": "83% and 79%"}, {"measurement": "Population Pyknosed Nuclei (%)", "setting": "HEK-293T; [1]", "value": "20% and 15%"}, {"measurement": "Population Tubulin-Different-Phenotype (%)", "setting": "HEK-293T; [1]", "value": "56% and 60%"}, {"measurement": "Total Cell Count", "setting": "HEK-293T; [1]", "value": "382 and 316"}, {"measurement": "Population Apoptotic (%)", "setting": "HEK-293T; [2]", "value": "80% and 50%"}, {"measurement": "Population Fragmented Nuclei (%)", "setting": "HEK-293T; [2]", "value": "6% and 2%"}, {"measurement": "Population Healthy Nuclei (%)", "setting": "HEK-293T; [2]", "value": "76% and 82%"}, {"measurement": "Population Hoechst High Intensity Objects (%)", "setting": "HEK-293T; [2]", "value": "20% and 16%"}, {"measurement": "Population Membrane Permeable-Phenotype (%)", "setting": "HEK-293T; [2]", "value": "2% and 1%"}, {"measurement": "Population Mitochondria Different-Phenotype (%)", "setting": "HEK-293T; [2]", "value": "52% and 58%"}, {"measurement": "Population Mitotic Cells (%)", "setting": "HEK-293T; [2]", "value": "19% and 50%"}, {"measurement": "Population Normal (%)", "setting": "HEK-293T; [2]", "value": "79% and 83%"}, {"measurement": "Population Pyknosed Nuclei (%)", "setting": "HEK-293T; [2]", "value": "17% and 15%"}, {"measurement": "Population Tubulin-Different-Phenotype (%)", "setting": "HEK-293T; [2]", "value": "67% and 68%"}, {"measurement": "Total Cell Count", "setting": "HEK-293T; [2]", "value": "229 and 189"}, {"measurement": "Population Apoptotic (%)", "setting": "HEK-293T; [3]", "value": "62% and 63%"}, {"measurement": "Population Fragmented Nuclei (%)", "setting": "HEK-293T; [3]", "value": "9% and 12%"}, {"measurement": "Population Healthy Nuclei (%)", "setting": "HEK-293T; [3]", "value": "75% and 78%"}, {"measurement": "Population Hoechst High Intensity Objects (%)", "setting": "HEK-293T; [3]", "value": "20% and 26%"}, {"measurement": "Population Membrane Permeable-Phenotype (%)", "setting": "HEK-293T; [3]", "value": "1% and 3%"}, {"measurement": "Population Mitochondria Different-Phenotype (%)", "setting": "HEK-293T; [3]", "value": "16% and 6%"}, {"measurement": "Population Mitotic Cells (%)", "setting": "HEK-293T; [3]", "value": "37% and 36%"}, {"measurement": "Population Normal (%)", "setting": "HEK-293T; [3]", "value": "79% and 73%"}, {"measurement": "Population Pyknosed Nuclei (%)", "setting": "HEK-293T; [3]", "value": "15% and 8%"}, {"measurement": "Population Tubulin-Different-Phenotype (%)", "setting": "HEK-293T; [3]", "value": "70% and 43%"}, {"measurement": "Total Cell Count", "setting": "HEK-293T; [3]", "value": "374 and 726"}, {"measurement": "Population Apoptotic (%)", "setting": "HEK-293T; [4]", "value": "68% and 74%"}, {"measurement": "Population Fragmented Nuclei (%)", "setting": "HEK-293T; [4]", "value": "9% and 6%"}, {"measurement": "Population Healthy Nuclei (%)", "setting": "HEK-293T; [4]", "value": "66% and 76%"}, {"measurement": "Population Hoechst High Intensity Objects (%)", "setting": "HEK-293T; [4]", "value": "20% and 25%"}, {"measurement": "Population Membrane Permeable-Phenotype (%)", "setting": "HEK-293T; [4]", "value": "4% and 2%"}, {"measurement": "Population Mitochondria Different-Phenotype (%)", "setting": "HEK-293T; [4]", "value": "41% and 45%"}, {"measurement": "Population Mitotic Cells (%)", "setting": "HEK-293T; [4]", "value": "31% and 25%"}, {"measurement": "Population Normal (%)", "setting": "HEK-293T; [4]", "value": "79% and 74%"}, {"measurement": "Population Pyknosed Nuclei (%)", "setting": "HEK-293T; [4]", "value": "24% and 16%"}, {"measurement": "Population Tubulin-Different-Phenotype (%)", "setting": "HEK-293T; [4]", "value": "68% and 72%"}, {"measurement": "Total Cell Count", "setting": "HEK-293T; [4]", "value": "262 and 245"}, {"measurement": "Population Apoptotic (%)", "setting": "U2OS; [5]", "value": "100% and 76%"}, {"measurement": "Population Healthy Nuclei (%)", "setting": "U2OS; [5]", "value": "60% and 87%"}, {"measurement": "Population Hoechst High Intensity Objects (%)", "setting": "U2OS; [5]", "value": 0, "unit": "%"}, {"measurement": "Population Membrane Permeable-Phenotype (%)", "setting": "U2OS; [5]", "value": "0% and 2%"}, {"measurement": "Population Mitochondria Different-Phenotype (%)", "setting": "U2OS; [5]", "value": 0, "unit": "%"}, {"measurement": "Population Mitotic Cells (%)", "setting": "U2OS; [5]", "value": "0% and 23%"}, {"measurement": "Population Normal (%)", "setting": "U2OS; [5]", "value": 100, "unit": "%"}, {"measurement": "Population Pyknosed Nuclei (%)", "setting": "U2OS; [5]", "value": "4% and 7%"}, {"measurement": "Population Tubulin-Different-Phenotype (%)", "setting": "U2OS; [5]", "value": "93% and 90%"}, {"measurement": "Population Apoptotic (%)", "setting": "U2OS; [6]", "value": "100% and 76%"}, {"measurement": "Population Healthy Nuclei (%)", "setting": "U2OS; [6]", "value": "32% and 80%"}, {"measurement": "Population Hoechst High Intensity Objects (%)", "setting": "U2OS; [6]", "value": 0, "unit": "%"}, {"measurement": "Population Mitochondria Different-Phenotype (%)", "setting": "U2OS; [6]", "value": "10% and 1%"}, {"measurement": "Population Mitotic Cells (%)", "setting": "U2OS; [6]", "value": "0% and 24%"}, {"measurement": "Population Normal (%)", "setting": "U2OS; [6]", "value": 100, "unit": "%"}, {"measurement": "Population Pyknosed Nuclei (%)", "setting": "U2OS; [6]", "value": "16% and 15%"}, {"measurement": "Population Tubulin-Different-Phenotype (%)", "setting": "U2OS; [6]", "value": 80, "unit": "%"}, {"measurement": "Population Apoptotic (%)", "setting": "U2OS; [1]", "value": "100% and 70%"}, {"measurement": "Population Healthy Nuclei (%)", "setting": "U2OS; [1]", "value": "56% and 86%"}, {"measurement": "Population Hoechst High Intensity Objects (%)", "setting": "U2OS; [1]", "value": 0, "unit": "%"}, {"measurement": "Population Membrane Permeable-Phenotype (%)", "setting": "U2OS; [1]", "value": "0% and 2%"}, {"measurement": "Population Mitochondria Different-Phenotype (%)", "setting": "U2OS; [1]", "value": "0% and 1%"}, {"measurement": "Population Normal (%)", "setting": "U2OS; [1]", "value": 100, "unit": "%"}, {"measurement": "Population Pyknosed Nuclei (%)", "setting": "U2OS; [1]", "value": "8% and 10%"}, {"measurement": "Population Tubulin-Different-Phenotype (%)", "setting": "U2OS; [1]", "value": "100% and 89%"}, {"measurement": "Population Apoptotic (%)", "setting": "U2OS; [2]", "value": "50% and 64%"}, {"measurement": "Population Hoechst High Intensity Objects (%)", "setting": "U2OS; [2]", "value": "2% and 0%"}, {"measurement": "Population Mitotic Cells (%)", "setting": "U2OS; [2]", "value": "50% and 35%"}, {"measurement": "Population Normal (%)", "setting": "U2OS; [2]", "value": "97% and 100%"}, {"measurement": "Population Pyknosed Nuclei (%)", "setting": "U2OS; [2]", "value": 22, "unit": "%"}, {"measurement": "Population Tubulin-Different-Phenotype (%)", "setting": "U2OS; [2]", "value": "75% and 84%"}, {"measurement": "Population Apoptotic (%)", "setting": "U2OS; [3]", "value": "80% and 72%"}, {"measurement": "Population Healthy Nuclei (%)", "setting": "U2OS; [3]", "value": "41% and 88%"}, {"measurement": "Population Hoechst High Intensity Objects (%)", "setting": "U2OS; [3]", "value": "4% and 0%"}, {"measurement": "Population Membrane Permeable-Phenotype (%)", "setting": "U2OS; [3]", "value": "0% and 2%"}, {"measurement": "Population Mitochondria Different-Phenotype (%)", "setting": "U2OS; [3]", "value": "0% and 1%"}, {"measurement": "Population Mitotic Cells (%)", "setting": "U2OS; [3]", "value": "20% and 27%"}, {"measurement": "Population Normal (%)", "setting": "U2OS; [3]", "value": "96% and 99%"}, {"measurement": "Population Pyknosed Nuclei (%)", "setting": "U2OS; [3]", "value": "20% and 8%"}, {"measurement": "Population Tubulin-Different-Phenotype (%)", "setting": "U2OS; [3]", "value": "100% and 95%"}, {"measurement": "Population Apoptotic (%)", "setting": "U2OS; [4]", "value": "92% and 79%"}, {"measurement": "Population Hoechst High Intensity Objects (%)", "setting": "U2OS; [4]", "value": "0% and 1%"}, {"measurement": "Population Mitochondria Different-Phenotype (%)", "setting": "U2OS; [4]", "value": "0% and 3%"}, {"measurement": "Population Mitotic Cells (%)", "setting": "U2OS; [4]", "value": "7% and 20%"}, {"measurement": "Population Normal (%)", "setting": "U2OS; [4]", "value": "100% and 98%"}, {"measurement": "Population Pyknosed Nuclei (%)", "setting": "U2OS; [4]", "value": "34% and 35%"}]}
